Compound activity as filed in PubChem BioAssay.
The sample as a whole holds a higher share of hits than the screen did.
XiGFP reactiv – activators of X-chromosome reactivation in mouse fibroblasts; activation, % at 7.58 µM; 360,000 compounds, 0.055% hits; XiGFP mouse fibroblasts, % GFP-positive cells imaging, 3 d; cells co-treated with 5-aza-dC sensitizer; scaled so ellipticine positive control = 100%;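 active = mean normalized replicate activation at least 10% and every replicate at or above 10%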
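Assay system: SV40-immortalized XiGFP fibroblast cells, line 68-5-11; buffer or medium: DMEM plus 5-aza-dC sensitizer; compound: one concentration, pinned; timing: compounds 3 days, fix/stain 15 min at room temperature; benchmarks: positive control ellipticine, 6 µM final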
E-selectin induc – induces E-selectin expression in human endothelial cells. P16581. HUVEC E-selectin immunofluorescence imaging; normalized: neutral wells 0, TNF-alpha wells 100. activation, % at 7.58 µM. 260,000 compounds, 0.37% hits. AID 686992;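 active = mean E-selectin-positive cell signal at least 10% of the positive control, reached in at least 60% of replicates, without over 20% cell loss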
Target sequence (P16581 whole entry, looked up): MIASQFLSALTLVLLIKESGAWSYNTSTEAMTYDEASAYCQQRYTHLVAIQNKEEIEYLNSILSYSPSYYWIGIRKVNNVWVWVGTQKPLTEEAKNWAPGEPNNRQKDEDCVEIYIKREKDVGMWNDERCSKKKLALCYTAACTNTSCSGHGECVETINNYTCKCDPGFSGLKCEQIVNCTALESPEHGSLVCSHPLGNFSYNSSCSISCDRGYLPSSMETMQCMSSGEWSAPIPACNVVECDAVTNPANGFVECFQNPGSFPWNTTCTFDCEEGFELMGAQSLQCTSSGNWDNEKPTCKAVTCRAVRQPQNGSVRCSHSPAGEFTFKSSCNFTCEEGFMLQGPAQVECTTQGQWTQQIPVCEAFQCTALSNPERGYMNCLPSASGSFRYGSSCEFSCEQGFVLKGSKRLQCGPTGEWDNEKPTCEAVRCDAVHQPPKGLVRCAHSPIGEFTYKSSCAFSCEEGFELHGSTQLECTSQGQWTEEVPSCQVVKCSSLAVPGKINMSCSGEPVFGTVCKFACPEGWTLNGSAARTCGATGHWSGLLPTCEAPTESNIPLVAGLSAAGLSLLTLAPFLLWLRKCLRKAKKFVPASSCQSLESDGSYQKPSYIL
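material = human umbilical vein endothelial cells (HUVEC), E-selectin induction | quantity = 3,000 cells/well | medium = EGM-2 growth medium on 0.1% gelatin-coated wells | technique = immunofluorescence imaging | read-out basis = % PE-positive cells | control set = TNF-alpha positive control, DMSO neutral control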
A number is an active result; ! = a repeat was not active.

`OC(Cc1ccccc1)c1ncc(-c2ccc(Cl)cc2)[nH]1` (stereo not given) gave XiGFP reactiv inactive and E-selectin induc inactive.
`Cc1cc(C)cc(NC(=O)Nc2ccc(-n3ccc(C(F)(F)F)n3)cc2)c1` gave XiGFP reactiv inactive and E-selectin induc 46.
For COc1ccc2c3c(n(C)c2c1)[C@H](CO)N(C(=O)CN1CCOCC1)CC31CCN(C(C)=O)CC1 the results were XiGFP reactiv inactive and E-selectin induc inactive.
Screening OC(Cc1ccccc1Br)c1ncc(-c2ccc(Cl)cc2)[nH]1 (stereo not given) returned XiGFP reactiv inactive and E-selectin induc 159.
`CCN1CCc2c(sc(NC(=O)c3ccc(S(=O)(=O)N4CC(C)OC(C)C4)cc3)c2C(N)=O)C1` (stereo not given) gave XiGFP reactiv inactive.
Screening C=CCN1C(=O)[C@@H]2Cc3c([nH]c4ccccc34)C(c3cc(OC)c(OC)c(OC)c3)N2C1=S (stereo not given in full) returned XiGFP reactiv 91 and E-selectin induc inactive.
For Cc1c(C(=O)N2CCN(S(=O)(=O)c3ccccc3)CC2)oc2ccccc12 the results were XiGFP reactiv inactive and E-selectin induc inactive.
For CCOC(=O)c1c(NC(=O)COC(=O)c2nccnc2N)sc2c1CCC2 the results were XiGFP reactiv inactive and E-selectin induc inactive.
`Cc1ccccc1N(CC(=O)NC1CCCCC1)C(=O)CNC(=O)c1cccs1` gave XiGFP reactiv inactive and E-selectin induc 45.
Screening C[C@@H]1CN([C@@H](C)CO)S(=O)(=O)c2ccc(C#CC3CCCC3)cc2O[C@@H]1CN(C)C(=O)c1cccc(F)c1 returned XiGFP reactiv inactive and E-selectin induc inactive.
For CN(C)c1ccc(C=C2C=C(c3ccccc3)OC2=O)cc1 the results were XiGFP reactiv inactive and E-selectin induc inactive.
`CC(C)C#Cc1ccc2c(c1)O[C@H](CN(C)C(=O)c1cccc(F)c1)[C@@H](C)CN([C@H](C)CO)S2(=O)=O` gave XiGFP reactiv inactive and E-selectin induc inactive.
Screening CCN1C(=O)[C@@H]2Cc3c([nH]c4ccccc34)C(c3cc(OC)c(OC)c(OC)c3)N2C1=S (stereo not given in full) returned XiGFP reactiv 26 and E-selectin induc inactive.
`CN(C)c1ccc(C=c2c3ccccc3n3c2cc(-c2ccccc2)[n+]3C)cc1` gave XiGFP reactiv inactive and E-selectin induc 140.
CN(C)c1ccc(C=c2c3ccccc3n3c2c2c([n+]3C)CCCC2)cc1 was read as XiGFP reactiv inactive and E-selectin induc 68.
Screening COc1ccc2c3c(n(C)c2c1)[C@H](CO)N(S(C)(=O)=O)CC31CN(C(=O)C2CC2)C1 returned XiGFP reactiv inactive and E-selectin induc inactive.
`Cc1ccc2c(c1)c1c(n2CC(O)Cn2c(C)nc3ccccc32)CCCC1` (stereo not given) gave XiGFP reactiv inactive and E-selectin induc 69.
For COc1ccc(CN2CC3(CCN(C(=O)C4CCC4)CC3)c3c(n(C)c4cc(OC)ccc34)[C@@H]2CO)cc1 the results were XiGFP reactiv inactive.
`CCOC(=O)c1c(NC(=O)COC(=O)c2nc(Cl)ccc2Cl)sc2c1CCC2` gave XiGFP reactiv inactive and E-selectin induc 137.
CC(=O)c1cc2ccc(O)cc2oc1=O was read as XiGFP reactiv inactive and E-selectin induc inactive.
For CC(=O)Nc1ccc2c(c1)CC(=O)N(C)C[C@H](C)[C@H](CN(C)C(=O)NC(C)C)O2 the results were XiGFP reactiv inactive.
`C[C@H](CO)N1C[C@H](C)[C@H](CN(C)C(=O)Nc2ccccc2)Oc2c(NS(=O)(=O)c3cccs3)cccc2C1=O` gave XiGFP reactiv inactive and E-selectin induc 50.
For O=C(NC(O)C(=O)c1ccccc1)c1ccc(F)cc1 (stereo not given) the results were XiGFP reactiv inactive and E-selectin induc 41.
CCCCN(C)C(=O)c1ccc(CS(=O)(=O)c2ccccc2C)o1 was read as XiGFP reactiv inactive.
`CC1=CC(=O)c2ccccc2C1=O` gave XiGFP reactiv inactive and E-selectin induc inactive.
For CN(C)c1ccc(/C=C2\CCC/C(=C\c3ccccc3)C2=O)cc1 the results were XiGFP reactiv inactive.
`COc1ccc2c3c([nH]c2c1)[C@H](CO)N(C)CC31CCN(C(=O)c2cccnc2)CC1` gave XiGFP reactiv inactive and E-selectin induc inactive.
C[C@@H]1CN([C@H](C)CO)C(=O)c2cc(N(C)C)ccc2O[C@@H](C)CCCCO[C@H]1CN(C)Cc1ccc(C(=O)Nc2ccccc2N)cc1 was read as XiGFP reactiv inactive.
COc1ccc2c3c([nH]c2c1)[C@@H](CO)N(C(=O)c1cccc(F)c1)CC31CCN(C(C)=O)CC1 was read as XiGFP reactiv inactive.
`COC(CN(C)C(=O)c1ccc(CS(=O)(=O)c2ccccc2C)o1)OC` gave XiGFP reactiv inactive and E-selectin induc 49.
Screening Cc1ccc(S(=O)(=O)Nc2cccc3c2O[C@H](CN(C)S(=O)(=O)c2ccc(Cl)cc2)[C@H](C)CN([C@H](C)CO)C3=O)cc1 returned XiGFP reactiv inactive and E-selectin induc inactive.
For C[C@H](CO)N1C[C@H](C)[C@H](CN(C)S(=O)(=O)c2ccc(Cl)cc2)Oc2c(NC(=O)C3CCCCC3)cccc2C1=O the results were XiGFP reactiv inactive and E-selectin induc 36.
`COCC(=O)N1CC2(C1)[C@@H](c1ccc(-c3ccccc3)cc1)[C@H](CO)N2C(C)=O` gave XiGFP reactiv inactive and E-selectin induc inactive.
`Cc1ccc(S(=O)(=O)N(C)C[C@@H]2Oc3c(NS(=O)(=O)c4ccc(Cl)cc4)cccc3C(=O)N([C@@H](C)CO)C[C@H]2C)cc1` gave XiGFP reactiv inactive and E-selectin induc 49.
For Cc1[nH]c2ccccc2c1/C=N/Nc1nc2ccccc2[nH]1 the results were XiGFP reactiv 17 and E-selectin induc inactive.
`CCN1/C(=C2\SC(=S)N(Cc3ccccc3)C2=O)Sc2ccccc21` gave XiGFP reactiv inactive and E-selectin induc inactive.
For CS(=O)(=O)c1ccccc1C(=O)N(CCc1ccccc1)Cc1ccccc1 the results were XiGFP reactiv inactive and E-selectin induc inactive.
`Cc1ccc(/C=N/NC(=O)c2n[nH]c3c2CCCC3)cc1` gave XiGFP reactiv inactive and E-selectin induc inactive.
CC1(C)CCN2CCC(C)(C)c3c(O)ccc1c32 was read as XiGFP reactiv 80.
`CCN(CC)c1ccc(/C=C/c2cccc[n+]2C)c(OC)c1` gave XiGFP reactiv inactive.
For C[C@H](CO)N1C[C@H](C)[C@H](CN(C)C(=O)Nc2cccc3ccccc23)Oc2c(NC(=O)c3ccncc3)cccc2C1=O the results were XiGFP reactiv inactive and E-selectin induc inactive.
Screening Cc1ccc2c(c1)c1c(n2CC(O)CN2CCCCCC2)CCCC1 (stereo not given) returned XiGFP reactiv inactive and E-selectin induc inactive.
`CC(=O)Nc1cccc2c1O[C@@H](CN(C)C)[C@@H](C)CN(C)C2=O` gave XiGFP reactiv inactive.
Screening CCCNC(=O)N1CC2(C1)CN(C(=O)c1ccncc1)[C@H](CO)c1[nH]c3cc(OC)ccc3c12 returned XiGFP reactiv inactive and E-selectin induc inactive.
